Assay outcomes as filed in PubChem.
Hits are enriched below; roughly 1.8% of the tested compounds scored in any of these assays.
Scp-1 inhibitor: blocks human Scp-1 phosphatase activity; inhibition, % at 20 µM; Recombinant Scp1, phosphopeptide, malachite green phosphate absorbance; actives 0.88% (n = 340,000); Q9GZU7; AID 493091;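 active = inhibition above about 50% at 20 µM, limit read from the data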;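 also: plate controls were DMSO wells with enzyme for no effect and wells lacking enzyme for full effect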
Target sequence (Q9GZU7 76-261 limits assumed): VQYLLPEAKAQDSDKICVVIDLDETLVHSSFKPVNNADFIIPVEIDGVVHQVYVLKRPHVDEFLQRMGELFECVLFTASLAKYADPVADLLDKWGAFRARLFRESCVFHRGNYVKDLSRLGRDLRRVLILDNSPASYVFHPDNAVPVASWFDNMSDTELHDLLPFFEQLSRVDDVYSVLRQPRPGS
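assay system = SCP-1 phosphatase catalytic domain, residues 76-261 | buffer or medium = 50 mM Tris acetate pH 5.5, 0.005% Tween-20, 10 mM MgCl2 | incubation = enzyme reaction 45 min at room temperature, colour 5 min, stabilisation 30 min | signal = Phosphate-binding colour reagent, absorbance read at 630 nm | measure = % inhibition at 20 µM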
LMPTP inh: LMPTP (human) inhibition | P24666 | recombinant LMPTP-A, OMFP fluorogenic substrate, fluorescence intensity | inhibition, % at 20 µM | actives 0.22% (n = 360,000);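 active = compounds that cut the enzyme signal by at least half of the control window in the single-dose screen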;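 also: plate controls were DMSO wells with enzyme plus substrate for no effect and substrate without enzyme for full effect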
Target sequence (P24666 whole entry, looked up): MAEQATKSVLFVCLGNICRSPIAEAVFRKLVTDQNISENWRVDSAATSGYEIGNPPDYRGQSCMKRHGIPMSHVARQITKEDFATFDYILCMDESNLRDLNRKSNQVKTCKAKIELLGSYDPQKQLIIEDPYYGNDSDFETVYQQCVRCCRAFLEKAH
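Test system – LMPTP-A phosphatase enzyme · Quantity – 0.625 nM LMPTP-A final · Reagent – OMFP substrate, 400 µM final · Dosing – one test concentration per compound, 20 µM, with 3% DMSO overall · Timing – 50 min enzyme reaction at room temperature, protected from light · Detection – fluorescence intensity · Controls – substrate-only low control, DMSO enzyme-plus-substrate high control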
SUMO1 PPI mod: SUMO1-SIM interaction modulation; SUMO1 binding to a labelled peptide, TR-FRET, 1 h; P63165; inhibition, % at 20 µM; actives 0.33% (n = 360,000); in the data active = inhibition above about 37%
Target sequence (P63165 whole entry, looked up): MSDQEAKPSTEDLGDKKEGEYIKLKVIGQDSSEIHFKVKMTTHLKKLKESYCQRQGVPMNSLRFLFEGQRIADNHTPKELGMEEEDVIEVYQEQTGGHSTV
STEP inh: blocks human striatal-enriched tyrosine phosphatase; P54829; recombinant STEP, OMFP fluorogenic substrate, fluorescence; inhibition, % at 20 µM; actives 0.25% (n = 360,000); AID 588621;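 active = inhibition at 20 µM, scaled per plate between control wells, above about 37%, limit read from the data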;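 also: 0% = DMSO with enzyme and substrate and 100% = substrate only without enzyme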
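Material: STEP (striatal-enriched tyrosine phosphatase) enzyme, cell-free; Compound dosing: 20 µM single dose in 1% DMSO; Technique: fluorescence read at 480 nm ex / 540 nm em; Times: reaction 20 min, ambient temperature; Medium: 50 mM Bis-Tris pH 6.0 with 2.5 mM DTT and 0.005% Tween 20; Also added: OMFP at 25 µM.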
DNMT1 block: blocks human DNA methyltransferase DNMT1 | P26358 | DNMT1 molecular beacon, Hinp1I cleavage, fluorescence | inhibition (reported as % activation of signal), % at 10 µM | actives 0.83% (n = 360,000) | AID 588458; in the data active = inhibition above about 50%
Starred values were filed as active, the others as inactive.

What do the screens show for `COCCCOc1ccnc(CS(=O)c2nc3ccccc3[nH]2)c1C` (configuration not stated)?
Scp-1 inhibitor: 14; LMPTP inh: 1; SUMO1 PPI mod: 1; STEP inh: 74*; DNMT1 block: -4

What do the screens show for `Cc1ccc(N2CC(NC(=O)C(=O)c3c[nH]c4ccccc34)CC2=O)cc1C` (configuration not stated)?
Scp-1 inhibitor: -1; LMPTP inh: 3; SUMO1 PPI mod: -2; STEP inh: 2; DNMT1 block: 4

Results for CSCCC(NC(=O)c1ccccc1Cl)C(=O)N1CCN(c2ccccn2)CC1 (configuration not stated) ?
Scp-1 inhibitor: -9; LMPTP inh: 0; SUMO1 PPI mod: -1; STEP inh: 4; DNMT1 block: 3

What do the screens show for `O=C(O)C(O)Cc1c[nH]c2ccccc12` (configuration not stated)?
Scp-1 inhibitor: 10; LMPTP inh: -1; SUMO1 PPI mod: 7; STEP inh: 2; DNMT1 block: 0

Results for C/C(=N\Nc1ccc(C(=O)O)cc1)c1ccc(Br)cc1 ?
Scp-1 inhibitor: 52*; LMPTP inh: 3; SUMO1 PPI mod: 1; STEP inh: 30; DNMT1 block: 43

How did Cc1nc(Cl)sc1C(=O)Nc1ccc(F)cc1 do in these assays?
Scp-1 inhibitor: -10; LMPTP inh: -1; SUMO1 PPI mod: 1; STEP inh: -1; DNMT1 block: -2

How did CSc1nc2ccc3nc(NC(=O)c4cccs4)sc3c2s1 do in these assays?
Scp-1 inhibitor: 3; LMPTP inh: 16; SUMO1 PPI mod: 44*; STEP inh: 3; DNMT1 block: 15

Results for Cc1ccc(S(=O)(=O)N2CC(O)CC2C(=O)O)cc1 (configuration not stated) ?
Scp-1 inhibitor: -9; LMPTP inh: -1; SUMO1 PPI mod: 4; STEP inh: -3; DNMT1 block: -2

Results for CC(=O)c1ccc(NC(=O)c2ccc3nc(-c4ccco4)c(-c4ccco4)nc3c2)cc1 ?
Scp-1 inhibitor: 83*; LMPTP inh: 86*; SUMO1 PPI mod: 96*; STEP inh: 89*; DNMT1 block: 123*

What do the screens show for `CNC(CC(C)C)C(=O)NC1C(=O)NC(CC(N)=O)C(=O)NC2C(=O)NC3C(=O)NC(C(=O)NC(C(=O)O)c4cc(O)cc(O)c4-c4cc3ccc4O)C(O)c3ccc(c(Cl)c3)Oc3cc2cc(c3OC2OC(CO)C(O)C(O)C2OC2CC(C)(N)C(O)C(C)O2)Oc2ccc(cc2Cl)C1O` (configuration not stated)?
Scp-1 inhibitor: -3; LMPTP inh: 0; SUMO1 PPI mod: 51*; STEP inh: -1; DNMT1 block: -2

What do the screens show for `CCCCn1c(N)c(N(CC(C)C)C(=O)c2ccc(F)c(S(=O)(=O)N3CCOCC3)c2)c(=O)[nH]c1=O`?
Scp-1 inhibitor: -3; LMPTP inh: 0; SUMO1 PPI mod: 4; STEP inh: -1; DNMT1 block: 4

How did C=C1c2cccc(O)c2C(=O)C2C(=O)[C@]3(O)C(=O)C(C(N)=O)C(=O)[C@@H](N(C)C)[C@@H]3[C@@H](O)[C@H]12 (some centres not stated) do in these assays?
Scp-1 inhibitor: 60*; LMPTP inh: 81*; SUMO1 PPI mod: 73*; STEP inh: 53*; DNMT1 block: 94*

How did CC1C(=O)N2CCCc3cc(NC(=O)CC(C)(C)C)cc1c32 (configuration not stated) do in these assays?
Scp-1 inhibitor: -7; LMPTP inh: 0; SUMO1 PPI mod: 3; STEP inh: -1; DNMT1 block: 3

Results for O=C(O)c1cccc(-c2ccc3c(c2)OCO3)c1 ?
Scp-1 inhibitor: -4; LMPTP inh: -1; SUMO1 PPI mod: 9; STEP inh: 0; DNMT1 block: -1

Results for CCCOc1ccc(C=Nc2ccc(OC)c(S(=O)(=O)N3CCOCC3)c2)c(O)c1 ?
Scp-1 inhibitor: -3; LMPTP inh: -1; SUMO1 PPI mod: 1; STEP inh: -3; DNMT1 block: -6

Results for COc1ccc2[nH]c(=O)c(CN(C(C)=O)c3cc(C)ccc3C)cc2c1 ?
LMPTP inh: -1; SUMO1 PPI mod: 2; STEP inh: 2; DNMT1 block: -1

Results for COc1cc(NCCCCCCN)c2ncccc2c1OC ?
Scp-1 inhibitor: -15; LMPTP inh: 29; SUMO1 PPI mod: -12; STEP inh: 2; DNMT1 block: 62*

How did CCCc1nn2c(=O)cc(COc3ccc(NC(=O)c4ccco4)cc3)nc2s1 do in these assays?
Scp-1 inhibitor: -7; LMPTP inh: 0; SUMO1 PPI mod: 66*; STEP inh: -1; DNMT1 block: -2

What do the screens show for `O=C1C(=Cc2cn(-c3ccccc3)nc2-c2ccc(OCc3ccc(Cl)cc3)cc2)SC(=S)N1CCS(=O)(=O)O`?
LMPTP inh: 94*; SUMO1 PPI mod: 110*; STEP inh: 8; DNMT1 block: -181

What do the screens show for `Nc1nnc(CCOc2ccccc2Cl)s1`?
Scp-1 inhibitor: 0; LMPTP inh: -1; SUMO1 PPI mod: 0; STEP inh: -3; DNMT1 block: 2
